Measurements reported in BindingDB's records for doi:10.1021/acs.jmedchem.5b01146 (University of California Irvine, 2016).

Molecular target: Cytochrome P450 3A4 (Homo sapiens, UniProt P08684)
Assay: Binding affinity to C-terminal four-histidine tagged human CYP3A4delta3 to 24 residues expressed in Escherichia coli assessed as spectral dissociation constant by spectrophotometric method
In short: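 Purified recombinant CYP3A4 titrated in 50 mM phosphate pH 7.4 with 20% glycerol and 1 mM DTT, adding small aliquots of compound in DMSO (final solvent <2%). Absorbance spectra recorded on a spectrophotometer. Ks obtained by one- or two-site saturation fitting of absorbance change versus ligand concentration.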

Sequence of Cytochrome P450 3A4 (P08684 whole entry, the tested form may be a part): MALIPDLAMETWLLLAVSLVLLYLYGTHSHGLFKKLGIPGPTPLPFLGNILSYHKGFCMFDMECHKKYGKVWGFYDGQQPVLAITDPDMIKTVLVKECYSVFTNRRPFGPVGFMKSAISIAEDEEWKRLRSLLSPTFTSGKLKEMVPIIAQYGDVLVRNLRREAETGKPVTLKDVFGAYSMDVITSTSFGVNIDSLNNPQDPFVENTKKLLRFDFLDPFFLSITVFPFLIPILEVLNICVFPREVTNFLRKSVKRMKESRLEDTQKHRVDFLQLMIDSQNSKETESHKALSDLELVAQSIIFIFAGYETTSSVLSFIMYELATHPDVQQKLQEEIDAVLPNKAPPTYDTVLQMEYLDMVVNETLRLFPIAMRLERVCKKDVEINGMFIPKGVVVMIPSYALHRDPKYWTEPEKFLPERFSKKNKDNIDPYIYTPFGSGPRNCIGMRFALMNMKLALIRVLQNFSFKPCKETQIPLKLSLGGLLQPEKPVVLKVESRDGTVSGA

| SMILES | Kd [µM] |
| --- | --- |
| CC(C)(C)OC(=O)NCCCCCC(=O)NCc1cccnc1 | 105 |
| c1ccncc1 [CHEBI:16227] | 4500 |
